Compound activity deposited in PubChem BioAssay by Broad Institute.
GASC1 inh – KDM4C (human) demethylase inhibition; GST-KDM4C 2-372, H3K9me3 peptide, LANCE TR-FRET; AID 720574; 96,000 compounds, 0.15% hits; inhibition, % at 12.5 µM;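 active = mean replicate inhibition above about 25%, with at least 55% of replicates also reaching it, limit read from the data, passing the limit was not always enough; inconclusive = only one of those two conditions met; inactive = neither condition met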
Target sequence (Q9H3R0 2-372 limits assumed): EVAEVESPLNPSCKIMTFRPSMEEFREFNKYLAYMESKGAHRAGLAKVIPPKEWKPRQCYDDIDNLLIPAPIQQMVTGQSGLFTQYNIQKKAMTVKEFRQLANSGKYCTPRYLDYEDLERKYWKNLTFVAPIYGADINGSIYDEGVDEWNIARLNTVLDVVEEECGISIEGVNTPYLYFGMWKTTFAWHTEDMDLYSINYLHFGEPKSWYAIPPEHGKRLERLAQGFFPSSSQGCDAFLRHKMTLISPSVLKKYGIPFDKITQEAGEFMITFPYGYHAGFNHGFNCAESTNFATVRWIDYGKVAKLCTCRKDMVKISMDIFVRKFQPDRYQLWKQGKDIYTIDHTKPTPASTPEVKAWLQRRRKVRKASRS
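System: N-terminal GST-fused human GASC-1 (KDM4C) fragment, residues 2-372 / Amount: 10 nM GST-KDM4C in enzyme reaction / Also added: H3K9me3 peptide with Fe(II)/2OG / Times: 30 min demethylation and 1 h detection at room temperature / Signal: LANCE TR-FRET / Read-out basis: Fall in 671/618 emission ratio as inhibition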
Pf Dd2 growth – inhibitors of Plasmodium falciparum Dd2 growth; AID 1159554; 94,000 compounds, 2.3% hits; P. falciparum Dd2 growth, SYBR Green, 72 h; active compounds read low; activity change, % at 10 µM; in the data active = activity change below about -80%; inconclusive = no clear call, values can overlap the other calls
IDH1 mut inh – blocks human IDH1 R132H reductase activity; 70,000 compounds, 0.18% hits; AID 624101; O75874; diaphorase/resazurin fluorescence, 60 min; inhibition, % at 10 µM; in the data active = inhibition above about 34%; inconclusive = no clear call, values can overlap the other calls; inactive = below about 11%
Target sequence (O75874 whole entry R132H): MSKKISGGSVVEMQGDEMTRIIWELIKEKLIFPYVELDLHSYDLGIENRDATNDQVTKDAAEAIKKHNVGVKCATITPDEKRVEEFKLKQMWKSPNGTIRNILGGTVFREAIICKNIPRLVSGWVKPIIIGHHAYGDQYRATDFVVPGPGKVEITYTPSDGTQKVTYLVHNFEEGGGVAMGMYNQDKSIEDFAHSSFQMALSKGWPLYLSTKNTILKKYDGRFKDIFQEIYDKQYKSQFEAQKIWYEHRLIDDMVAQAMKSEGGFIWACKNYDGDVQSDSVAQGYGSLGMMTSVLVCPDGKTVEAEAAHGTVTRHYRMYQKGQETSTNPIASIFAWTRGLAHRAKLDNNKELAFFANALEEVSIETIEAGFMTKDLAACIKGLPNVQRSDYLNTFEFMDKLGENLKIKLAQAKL
T cruzi growth-1 – T. cruzi proliferation inhibition | inhibition, % at 8.34 µM | T. cruzi beta-gal in NIH3T3, GalScreen luminescence, 90 h | 77,000 compounds, 5.9% hits;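 active = mean inhibition above about 93%, with at least 55% of replicates each passing it, limit read from the data, passing the limit was not always enough; inconclusive = only one of those two conditions holds; inactive = neither condition holds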
T cruzi growth-2 – inhibitors of T. cruzi proliferation | T. cruzi beta-gal in NIH3T3, GalScreen luminescence, 90 h | shares compounds with T cruzi growth-1 | inhibition, % at 8.35 µM | AID 651739 | 5,600 compounds, 72% hits;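 active = mean replicate inhibition above about 95% and at least 55% of replicates individually reaching it, limit read from the data; inconclusive = only one of the two criteria is met; inactive = neither criterion is met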
T cruzi growth-3 – inhibitors of T. cruzi proliferation | shares compounds with T cruzi growth-1 | 5,600 compounds, 21% hits | inhibition, % at 2.09 µM | AID 651740 | T. cruzi beta-gal in NIH3T3, GalScreen luminescence, 90 h;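 active = mean inhibition above about 95%, with at least 55% of replicates also reaching it, limit read from the data; inconclusive = meets just one of the two conditions; inactive = meets neither condition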
3T3 cytotox – NIH/3T3 (mouse) viability loss. shares compounds with T cruzi growth-1. NIH/3T3 viability, CellTiter-Glo ATP luminescence, 90 h. cytotoxicity (signal decrease), % at 8.35 µM. 5,600 compounds, 14% hits;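 active = mean signal decrease across replicates above about 35% based on untreated-well scatter, with enough replicates individually passing, limit read from the data; inconclusive = no rule stated though some were filed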
3T3 cytotox 2 – NIH/3T3 (mouse) viability loss | NIH/3T3 viability, CellTiter-Glo ATP luminescence, 90 h | 5,600 compounds, 56% hits | shares compounds with T cruzi growth-1 | inhibition, % at 24.9 µM;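 active = mean loss of cell viability signal at or above a set limit, and enough replicates individually reaching it; inconclusive = meets only the mean limit or only the replicate share; inactive = meets neither condition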
Each line names hits and unclear results; the compound was inactive in the other large screens (follow-up assays come after a bar, where shown). Only some compounds are listed: those with a hit (about 5.8% of all), similar ones and a draw of the others.

O=C(C[C@@H]1C[C@H]2c3cc(NC(=O)NC4CCCC4)ccc3O[C@H]2[C@H](CO)O1)NCc1ccccn1	none (no result: IDH1 mut inh, T cruzi growth-1)
O=C(CN1CCOCC1)N1CCCCN2[C@H](CO)[C@@H](c3ccc(C#Cc4ccccc4)cc3)[C@H]2C1	none (no result: IDH1 mut inh)
C[C@@H]1CN([C@@H](C)CO)C(=O)c2c(c3ccccc3n2C)-c2ccccc2CO[C@@H]1CN(C)C(=O)N[C@H](C)c1ccccc1	none
CCCNC(=O)N1[C@H](C#N)[C@@H](c2ccc(C3=CCCCC3)cc2)[C@@H]1CO	T cruzi growth-1 103.1 (no result: IDH1 mut inh) | T cruzi growth-2 105.2 | T cruzi growth-3 inactive | 3T3 cytotox inactive | 3T3 cytotox 2 inactive
COCC#Cc1ccc2c(c1)O[C@@H](CN(C)Cc1cncnc1)[C@H](C)CN([C@@H](C)CO)S2(=O)=O	T cruzi growth-1 106.3 | T cruzi growth-2 106.4 | T cruzi growth-3 inactive | 3T3 cytotox inactive | 3T3 cytotox 2 36.1
O=S(=O)(c1cccc(F)c1)N1CC[C@@H]2[C@H]1c1cc(C#Cc3ccccc3F)ccc1N[C@@H]2CO	T cruzi growth-1 inconclusive (no result: IDH1 mut inh) | T cruzi growth-2 inactive | T cruzi growth-3 108 | 3T3 cytotox inactive | 3T3 cytotox 2 104
CCN1[C@@H]2c3ccc(-c4ccccc4OC)c(=O)n3C[C@@H]2[C@@H](CO)[C@@H]1C(=O)Nc1nccs1	none (no result: IDH1 mut inh)
O=C(C[C@@H]1C[C@H]2c3cc(NC(=O)NC4CCCCC4)ccc3O[C@H]2[C@@H](CO)O1)NCc1ccccn1	none (no result: T cruzi growth-1)
Cc1ccc2oc(-c3cccc(NC(=O)COc4ccc(Br)cc4)c3C)nc2c1	none (no result: GASC1 inh, Pf Dd2 growth, T cruzi growth-1)
C[C@H]1CCCCO[C@H](CN(C)Cc2ccccc2)[C@@H](C)CN([C@@H](C)CO)C(=O)c2cc(NC(=O)Nc3cccc4ccccc34)ccc2O1	none (no result: IDH1 mut inh, T cruzi growth-1)
COc1ccc(C#Cc2ccc([C@@H]3[C@H](CO)N4CCCCN(S(=O)(=O)c5ccccc5)C[C@@H]34)cc2)cc1	none (no result: IDH1 mut inh)
COCC#Cc1ccc([C@@H]2[C@@H](CO)N3CCCCN(Cc4ccncc4)C[C@H]23)cc1	none (no result: IDH1 mut inh)
C[C@H](CO)N1C[C@H](C)[C@H](CN(C)Cc2ccncc2)Oc2ccc(NS(=O)(=O)c3ccccc3)cc2C1=O	none
O=C(N[C@@H]1CC[C@@H](CCn2cc(Cc3ccccc3)nn2)O[C@@H]1CO)c1ccccn1	none
O=C(C[C@H]1CC[C@H](NC(=O)Nc2ccc(C(F)(F)F)cc2)[C@@H](CO)O1)NCc1cc(F)cc(F)c1	T cruzi growth-1 103.3 | T cruzi growth-2 inactive | T cruzi growth-3 inactive | 3T3 cytotox inactive | 3T3 cytotox 2 inactive
COCC#Cc1ccc2c(c1)O[C@H](CN(C)Cc1cncnc1)[C@@H](C)CN([C@@H](C)CO)S2(=O)=O	none
CO[C@@H](CN(C)S(=O)(=O)c1ccc(Cl)cc1)[C@@H](C)CN([C@@H](C)CO)S(=O)(=O)c1cccc(Cl)c1	none
COc1cccc(S(=O)(=O)N2CCCCN3[C@H](CO)[C@H](c4ccc(C#CC(C)C)cc4)[C@H]3C2)c1	T cruzi growth-1 97.2 (no result: IDH1 mut inh) | T cruzi growth-2 106.2 | T cruzi growth-3 107.5 | 3T3 cytotox inactive | 3T3 cytotox 2 103.4
COc1ccccc1CNC(=O)C[C@H]1C[C@H]2c3cc(NC(=O)NC4CCCC4)ccc3O[C@H]2[C@@H](CO)O1	none
O=S(=O)(c1ccccc1)N1CCCCN2[C@H](C1)[C@@H](c1ccc(C#Cc3cccnc3)cc1)[C@@H]2CO	T cruzi growth-1 inconclusive (no result: IDH1 mut inh) | T cruzi growth-2 inconclusive | T cruzi growth-3 inactive | 3T3 cytotox inactive | 3T3 cytotox 2 inactive
C[C@H]1CN([C@@H](C)CO)C(=O)c2cc(NS(=O)(=O)c3cccs3)ccc2O[C@H]1CN(C)Cc1ccc(-c2ccccc2)cc1	T cruzi growth-1 inconclusive | T cruzi growth-2 inactive | T cruzi growth-3 inactive | 3T3 cytotox inactive | 3T3 cytotox 2 55
CN1C(=O)c2cc(NC(=O)c3ccc(F)c(F)c3)ccc2OC[C@@H]2O[C@H](CC(=O)N[C@H]3CCN(Cc4ccccc4)C3)CC[C@H]21	T cruzi growth-1 111.3 (no result: Pf Dd2 growth, IDH1 mut inh) | T cruzi growth-2 98.7 | T cruzi growth-3 inactive | 3T3 cytotox inactive | 3T3 cytotox 2 inactive
COc1ccc2c3c([nH]c2c1)[C@H](CO)N(C(=O)Nc1ccccc1F)CC31CCN(C(=O)c2ccccc2F)CC1	none (no result: GASC1 inh, IDH1 mut inh, T cruzi growth-1)
N#C[C@H]1[C@H](c2ccc(-c3cccc(F)c3)cc2)[C@H](CO)N1S(=O)(=O)c1cccc(F)c1	T cruzi growth-1 96 (no result: IDH1 mut inh) | T cruzi growth-2 108 | T cruzi growth-3 inactive | 3T3 cytotox 37 | 3T3 cytotox 2 57
O=C(C1CCCC1)N1CCCCN2[C@H](CO)[C@@H](c3ccc(-c4cccc(F)c4)cc3)[C@@H]2C1	T cruzi growth-1 104 (no result: GASC1 inh, IDH1 mut inh) | T cruzi growth-2 98 | T cruzi growth-3 115 | 3T3 cytotox 42 | 3T3 cytotox 2 106
O=C(CN1CCOCC1)N1CCCCN2[C@@H](CO)[C@@H](c3ccc(/C=C/c4ccccc4)cc3)[C@@H]2C1	T cruzi growth-1 105.0 (no result: IDH1 mut inh) | T cruzi growth-2 105.5 | T cruzi growth-3 inactive | 3T3 cytotox inactive | 3T3 cytotox 2 105.3
N#C[C@H]1[C@H](c2ccc(C#Cc3cccc(F)c3)cc2)[C@@H](CO)N1C(=O)C1CC1	T cruzi growth-1 102 (no result: IDH1 mut inh) | T cruzi growth-2 104 | T cruzi growth-3 inactive | 3T3 cytotox inactive | 3T3 cytotox 2 inactive
C[C@@H]1CN([C@H](C)CO)C(=O)Cc2cc(NC(=O)C3CCCCC3)ccc2O[C@@H]1CN(C)Cc1ccc(C(=O)Nc2ccccc2N)cc1	none (no result: IDH1 mut inh, T cruzi growth-1)
Cc1ccccc1S(=O)(=O)N1[C@H](C#N)[C@@H](c2ccc(-c3ccccc3)cc2)[C@@H]1CO	none (no result: IDH1 mut inh)
COc1ccccc1NC(=O)N1CCCCN2[C@H](C1)[C@@H](c1ccc(C#Cc3ccccc3)cc1)[C@@H]2CO	T cruzi growth-1 107 (no result: IDH1 mut inh) | T cruzi growth-2 99 | T cruzi growth-3 109 | 3T3 cytotox 36 | 3T3 cytotox 2 105
C[C@@H]1CCCCO[C@H](CN(C)C(=O)Nc2ccc3c(c2)OCO3)[C@H](C)CN([C@@H](C)CO)C(=O)c2cc(NC(=O)NC3CCCCC3)ccc2O1	none (no result: IDH1 mut inh)
O=C(c1ccc(F)cc1)N1CCCCN2[C@@H](CO)[C@H](c3ccc(-c4ccc(F)cc4)cc3)[C@@H]2C1	T cruzi growth-1 104 (no result: GASC1 inh, IDH1 mut inh) | T cruzi growth-2 inactive | T cruzi growth-3 inactive | 3T3 cytotox 44 | 3T3 cytotox 2 106
C[C@@H]1CN([C@H](C)CO)C(=O)c2cccc(NC(=O)Nc3ccc(C(F)(F)F)cc3)c2O[C@H]1CN(C)Cc1ccc(Oc2ccccc2)cc1	T cruzi growth-1 121 | T cruzi growth-2 inconclusive | T cruzi growth-3 inactive | 3T3 cytotox inactive | 3T3 cytotox 2 104
Cc1cc(C(=O)Nc2ccccc2C(=O)O)ccc1NC(=O)COc1cccc(C)c1C	none (no result: GASC1 inh, Pf Dd2 growth, T cruzi growth-1)
